From PubChem BioAssay
CHOP inhibitor: CHOP inhibition in unfolded protein response. CHO-K1 CHOP-promoter luciferase, tunicamycin-induced, 15-18 h. inhibition, % at 10 µM. 3.8% of 220,000 active. AID 2732;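 active = compounds that reduced the stress-induced luciferase reporter signal by more than about 70% of percent inhibition, limit read from the data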;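 note: 0% = tunicamycin plus vehicle and 100% = wells without tunicamycin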
PKD1 inh: blocks activity of human protein kinase D1; AID 797; Q15139; inhibition, % (test concentration not listed); 0.056% of 200,000 active; PKD1 kinase fluorescence polarization assay
Wee1 stabilizer: inhibitors of human Wee1 degradation; P30291; HeLa Luc-Wee1K328M stability, luciferase luminescence; 100% = proteasome inhibitor MG132 effect; 1.2% of 220,000 active; reporter increase, % at 5 µM; AID 1321;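 active = activation above the mean of all tested compounds plus 3 SD, set per screening run, cut at about 8.8% in these data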;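 note: cells exposed to compound for 20 h before luminescence read; 0% = DMSO alone and 100% = MG132 at 30 µM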
Rad51 HR inh: blocks human Rad51 in homologous recombination | Q06609 | hRad51 DNA strand exchange, fluorescence dequenching | inhibition, % at 10 µM | 0.085% of 200,000 active | AID 1385;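 active = inhibition above 40% at the single screening dose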;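 note: 0% = DMSO control wells and 100% = blanks with heterologous ssDNA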
Target sequence (Q06609 whole entry, looked up): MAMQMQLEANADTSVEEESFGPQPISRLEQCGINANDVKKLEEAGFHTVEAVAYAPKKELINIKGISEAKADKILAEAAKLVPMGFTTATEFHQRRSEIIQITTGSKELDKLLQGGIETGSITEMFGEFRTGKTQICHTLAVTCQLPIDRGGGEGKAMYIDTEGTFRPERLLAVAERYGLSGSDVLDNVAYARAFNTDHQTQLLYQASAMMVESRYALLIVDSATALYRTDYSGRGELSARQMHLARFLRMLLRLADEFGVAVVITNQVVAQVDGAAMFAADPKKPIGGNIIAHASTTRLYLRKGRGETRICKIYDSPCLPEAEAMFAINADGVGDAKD
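Material: Human Rad51 nucleoprotein filaments preassembled on unlabelled ssDNA | Also added: Labelled 47-mer dsDNA for strand exchange | Dosing: Single dose, 10 µM final compound | Schedule: 30-min compound preincubation and 15-min exchange, both room temperature | Technique: Fluorescence dequenching at 485/520 nm | Measure: Percent inhibition relative to plate controls and blanks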
Lmaj promast: inhibitors of Leishmania major promastigote growth | 9% of 200,000 active | inhibition, % at 10 µM | AID 1063 | Leishmania major promastigotes, resazurin fluorescence viability;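 note: promastigotes grown with compound for 44 hours at 28 °C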
Arbovirus anti: arbovirus infection inhibition; arbovirus infection cell-based antiviral screen; inhibition, % at 10 µM; 0.37% of 200,000 active; in the data active = inhibition above about 30%
Active calls of the source: *; . = no result shown. In the library only some 12% were active in any assay of this set; here they are far more common. Cut-off read from the data, not from the text of the source, unless noted: active = inhibition above about 50%; inactive = the rest.

SMILES	CHOP inhibitor	PKD1 inh	Wee1 stabilizer	Rad51 HR inh	Lmaj promast	Arbovirus anti
CCNC(=S)N1CCN(S(=O)(=O)c2ccc(C)c(C)c2)CC1	27	3	2	5	-4	12
CCCCc1c(C)nc2ccc(Br)cc2c1SC(N)N	7	2	-2	3	-2	1
COC(=O)/C=C1\C(=O)N(c2nc3ccc(OC)cc3s2)C(=S)N1c1ccc(F)cc1	43	-13	0	.	67*	-3
COc1ccc(OC)c(NC(=O)C(C)Oc2ccc(Br)cc2)c1 (stereo not drawn)	27	-7	3	14	34	-2
O=C(COC(=O)c1cnccn1)c1cccc([N+](=O)[O-])c1	6	.	-3	.	.	.
COc1ccc(CNc2cccc(F)c2)cc1Br	86*	-4	-1	-5	-2	-17
Cc1cc([N+](=O)[O-])nn1Cc1ccc(C(=O)N/N=C/c2ccc(F)cc2)cc1	-13	.	2	-12	.	.
Cc1ccccc1Nc1cc(C(=O)NCc2ccco2)c2ccccc2n1	3	6	-1	-8	76*	-3
O=S(=O)(Nc1nc(-c2sccc2Cl)cs1)c1cc(Cl)ccc1Cl	60	-2	3	1	-9	4
O=S(=O)(c1ccc(-c2nnc(SCc3nnc(-c4ccccc4)o3)o2)cc1)N1CCCC1	37	-4	0	-1	100*	-7
Cc1ccc(S(=O)(=O)Nc2cc(-c3ccccc3)nn2C)cc1Cl	15	.	0	-31	.	.
Cc1ccc(Cc2nc(-c3ccncc3)no2)cc1	14	-6	9.7*	-4	9	5
COc1c(C)cccc1C(=O)Nc1ccc(CN2CCOCC2)cc1	-2	-8	1	2	98*	-6
COc1ccc(CN2CCN(S(=O)(=O)c3ccccc3)CC2)cc1Br	39	-4	0	1	75*	1
O=C(NCC(=O)N(c1ccccc1)C(C(=O)NC1CCCCC1)c1cccnc1)c1cccs1 (stereo not drawn)	86*	-4	0	-4	-8	3
OCCC1CN(CCCn2cccn2)CCN1C1CCCCC1 (stereo not drawn)	9	-7	-1	5	-5	-2
COCCNC(=O)Cn1cc(C(=S)N2CCOCC2)c2ccccc21	6	1	9.8*	10	-4	9
Cc1cc(C(=O)COC(=O)Cc2n[nH]c(=O)c3ccccc23)c(C)n1-c1cccc(C(F)(F)F)c1	69	-5	0	-4	1	17
CC[C@@H]1C=C(C)C[C@H](C)C[C@H](OC)[C@H]2O[C@@](O)(C(=O)C(=O)N3CCCC[C@H]3C(=O)O[C@H](/C(C)=C/[C@@H]3CC[C@@H](O)[C@H](OC)C3)[C@H](C)[C@@H](O)CC1=O)[C@H](C)C[C@@H]2OC	22	-9	0	-3	90*	-6
FC(F)(F)c1nc2ccccc2c2nc3ccccc3n12	30	-13	3	.	-5	2
COc1cc(/C=N/NC(=O)Nc2cccc3nsnc23)cc(OC)c1OC	84*	-4	1	.	7	-13
CCOc1ccc(NC(=O)Nc2cc(-c3ccccc3)sc2C(=O)OC)cc1	40	-5	-2	-4	4	34*
Cc1cc(N2C(=O)CCC2=O)ccc1NC(=O)c1cccs1	20	0	0	-1	0	-1
CCOC(=O)Cc1csc(NC(=O)Nc2cccc(OC)c2)n1	12	.	4	-5	.	.
O=C(NCc1ccc2c(c1)CCO2)Nc1ccccc1	7	.	0	3	.	.
SMILES	CHOP inhibitor	PKD1 inh	Wee1 stabilizer	Rad51 HR inh	Lmaj promast	Arbovirus anti
CC(C)(C)c1ccc(Oc2ccc(N)cn2)cc1	88*	.	-2	6	.	.
CC(CNC(=O)c1cccs1)c1ccc([N+](=O)[O-])cc1 (stereo not drawn)	-3	5	1	.	2	5
C=CCOC(=O)C1=C(C)NC(SC)=C(C#N)C1c1cccs1 (stereo not drawn)	-4	2	-1	-2	9	-24
O=C(C1CCN(CCCc2ccccc2)CC1)N(CCc1ccccc1)Cc1ccccc1	30	-18	-3	.	91*	-37
CCN(c1ccccc1)S(=O)(=O)c1ccc(C(=O)OC(C)C(=O)NCCC2=CCCCC2)cc1 (stereo not drawn)	33	-4	0	4	96*	-3
COc1ccc2[nH]c(=O)c3c(c2c1)OC(C)(C)C=C3	57	-13	-2	-6	12	6
CN(C)c1ccc(N=Nc2ccccc2C(=O)OCC(=O)NC2CCCC2)cc1	-74	3	7	-1	7	5
CCC(C(=O)NCc1ccco1)N(C(=O)CNS(=O)(=O)c1ccccc1)c1ccccc1C (stereo not drawn)	10	1	0	1	19	2
Cc1ccc(NC(=O)c2cc(NC(=O)c3ccco3)ccc2N2CCOCC2)cc1Cl	-19	1	-2	-7	-2	-14
